Results published in ChEMBL document CHEMBL2396577, “Design, synthesis and biological activity evaluation of desloratadine analogues as H1 receptor antagonists” (Bioorg Med Chem, 2013).

Experiments:
[1] = molecular target: Histamine H1 receptor (Cavia porcellus) (UniProt P31389); test: Antagonist activity at histamine H1 receptor in guinea pig ileum assessed as inhibition of histamine-induced smooth muscle spasm at 0.2 mg/mL after 3 mins (reference value: 1.27 +/- 5.65%); assay type: tissue-based; set-up: scale not given: the % may be the effect or the level left
[2] = molecular target: Histamine H1 receptor (Cavia porcellus) (UniProt P31389); test: Antagonist activity at histamine H1 receptor in guinea pig ileum assessed as inhibition of histamine-induced smooth muscle contraction at 0.2 mg/mL after 3 mins (reference value: 3.37 +/- 1.05 g); assay type: tissue-based
Cavia porcellus [3] = test: Antiasthamatic activity in histamine-induced guinea pig asthma model assessed as prolongation of asthmogenic latent period at 0.01 mg/kg, ig pretreated for 60 mins prior to histamine-challenge (reference value: 127.10 +/- 40.46 seconds); assay type: functional; conditions: route intragastric
Mus musculus [4] = test: Toxicity in mouse assessed as irritability at 0.05 to 0.2 mg/kg measured for 7 days; assay type: organism-based; set-up: dose 0.05-0.2 mg/kg; conditions: in vivo, 168 h
In short: (§1)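 Groups of 10 received saline 10 mL/kg, desloratadine 1 mg/kg, or compound at a low dose (0.05 mg/kg) or high dose (0.2 mg/kg), all at a dosing volume of 10 mL/kg. Over the following seven days, mental state, body activity and abnormal signs were observed: sleep, excitement, irritability, convulsion, salivation and muscle tremor.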

Mus musculus [5] = test: Toxicity in mouse assessed as change in body activity at 0.05 to 0.2 mg/kg measured for 7 days; assay type: organism-based; set-up: dose 0.05-0.2 mg/kg; conditions: in vivo, 168 h; in short: as §1
Mus musculus [6] = test: Toxicity in mouse assessed as muscle tremor at 0.05 to 0.2 mg/kg measured for 7 days; assay type: organism-based, Muscle tissue; set-up: dose 0.05-0.2 mg/kg; conditions: in vivo, 168 h; in short: as §1
Mus musculus [7] = test: Toxicity in mouse assessed as effect on pentobarbital sodium-induced hypnotic effect measured as loss of righting reflex latency at 200 mg/kg pretreated for 30 mins prior to pentobarbital sodium-challenge; assay type: organism-based; set-up: dose 200 mg/kg; conditions: in vivo
Ileum [8] = test: Toxicity in guinea pig ileum assessed as effect on acetylcholine-induced smooth muscle spasm at 0.6 ug/mL after 3 mins (reference value: 1.31 +/- 3.66%); assay type: tissue-based, Cavia porcellus; conditions: in vivo
Ileum [9] = test: Toxicity in guinea pig ileum assessed as effect on acetylcholine-induced smooth muscle contraction at 0.6 ug/mL after 3 mins (reference value: 5.17 +/- 0.36 g); assay type: tissue-based, Cavia porcellus
Mus musculus [10] = test: Toxicity in mouse assessed as effect on pentobarbital sodium-induced hypnotic effect measured as recovery of righting reflex at 50 mg/kg pretreated for 30 mins prior to pentobarbital sodium-challenge; assay type: organism-based; set-up: dose 50 mg/kg; conditions: in vivo
Mus musculus [11] = test: Toxicity in mouse assessed as sleep abnormality at 0.05 to 0.2 mg/kg measured for 7 days; assay type: organism-based; set-up: dose 0.05-0.2 mg/kg; conditions: in vivo, 168 h; in short: as §1
Mus musculus [12] = test: Toxicity in mouse assessed as salivation at 0.05 to 0.2 mg/kg measured for 7 days; assay type: organism-based; set-up: dose 0.05-0.2 mg/kg; conditions: in vivo, 168 h; in short: as §1
Ileum [13] = test: Toxicity in guinea pig ileum assessed as effect on acetylcholine-induced smooth muscle contraction at 0.2 ug/mL after 3 mins (reference value: 5.17 +/- 0.36 g); assay type: tissue-based, Cavia porcellus
Ileum [14] = test: Toxicity in guinea pig ileum assessed as effect on acetylcholine-induced smooth muscle spasm at 0.2 ug/mL after 3 mins (reference value: 1.31 +/- 3.66%); assay type: tissue-based, Cavia porcellus; conditions: in vivo
Mus musculus [15] = test: Toxicity in mouse assessed as effect on pentobarbital sodium-induced hypnotic effect measured as loss of righting reflex latency at 50 mg/kg pretreated for 30 mins prior to pentobarbital sodium-challenge; assay type: organism-based; set-up: dose 50 mg/kg; conditions: in vivo
Mus musculus [16] = test: Toxicity in mouse assessed as convulsion at 0.05 to 0.2 mg/kg measured for 7 days; assay type: organism-based; set-up: dose 0.05-0.2 mg/kg; conditions: in vivo, 168 h; in short: as §1
Mus musculus [17] = test: Toxicity in mouse assessed as effect on pentobarbital sodium-induced hypnotic effect measured as recovery of righting reflex at 100 mg/kg pretreated for 30 mins prior to pentobarbital sodium-challenge; assay type: organism-based; set-up: dose 100 mg/kg; conditions: in vivo
Mus musculus [18] = test: Toxicity in mouse assessed as excitement at 0.05 to 0.2 mg/kg measured for 7 days; assay type: organism-based; set-up: dose 0.05-0.2 mg/kg; conditions: in vivo, 168 h; in short: as §1
Mus musculus [19] = test: Toxicity in mouse assessed as change in mental state at 0.05 to 0.2 mg/kg measured for 7 days; assay type: organism-based; set-up: dose 0.05-0.2 mg/kg; conditions: in vivo, 168 h; in short: as §1
Ileum [20] = test: Toxicity in guinea pig ileum assessed as effect on acetylcholine-induced smooth muscle spasm at 1.4 ug/mL after 3 mins (reference value: 1.31 +/- 3.66%); assay type: tissue-based, Cavia porcellus; conditions: in vivo
Ileum [21] = test: Toxicity in guinea pig ileum assessed as effect on acetylcholine-induced smooth muscle contraction at 1.4 ug/mL after 3 mins (reference value: 5.17 +/- 0.36 g); assay type: tissue-based, Cavia porcellus
Ileum [22] = test: Toxicity in guinea pig ileum assessed as effect on acetylcholine-induced smooth muscle spasm at 0.1 ug/mL after 3 mins (reference value: 1.31 +/- 3.66%); assay type: tissue-based, Cavia porcellus; conditions: in vivo
Ileum [23] = test: Toxicity in guinea pig ileum assessed as effect on acetylcholine-induced smooth muscle contraction at 0.1 ug/mL after 3 mins (reference value: 5.17 +/- 0.36 g); assay type: tissue-based, Cavia porcellus
Ileum [24] = test: Toxicity in guinea pig ileum assessed as effect on acetylcholine-induced smooth muscle spasm at 2 ug/mL after 3 mins (reference value: 1.31 +/- 3.66%); assay type: tissue-based, Cavia porcellus; conditions: in vivo
Ileum [25] = test: Toxicity in guinea pig ileum assessed as effect on acetylcholine-induced smooth muscle contraction at 2 ug/mL after 3 mins (reference value: 5.17 +/- 0.36 g); assay type: tissue-based, Cavia porcellus
Mus musculus [26] = test: Toxicity in mouse assessed as effect on pentobarbital sodium-induced hypnotic effect measured as recovery of righting reflex at 1 mg/kg pretreated for 30 mins prior to pentobarbital sodium-challenge; assay type: organism-based; set-up: dose 1 mg/kg; conditions: in vivo
In short: (§2)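 Mice, 10 per group. Groups: saline, pentobarbital alone, pentobarbital plus desloratadine 1 mg/kg, pentobarbital plus test agent at 0.05 or 0.2 mg/kg. 30 min after dosing, 1% pentobarbital sodium given i.p. at 100 mg/kg (10 mL/kg). Latency to loss of righting reflex and time to its recovery recorded, in min.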

Mus musculus [27] = test: Toxicity in mouse assessed as effect on pentobarbital sodium-induced hypnotic effect measured as loss of righting reflex latency at 1 mg/kg pretreated for 30 mins prior to pentobarbital sodium-challenge; assay type: organism-based; set-up: dose 1 mg/kg; conditions: in vivo; in short: as §2
Cavia porcellus [28] = test: Antiasthamatic activity in histamine-induced guinea pig asthma model assessed as prolongation of asthmogenic latent period at 1 mg/kg, ig pretreated for 60 mins prior to histamine-challenge (reference value: 127.10 +/- 40.46 seconds); assay type: functional; conditions: route intragastric

Histamine H1 receptor (Cavia porcellus), sequence (P31389 whole entry): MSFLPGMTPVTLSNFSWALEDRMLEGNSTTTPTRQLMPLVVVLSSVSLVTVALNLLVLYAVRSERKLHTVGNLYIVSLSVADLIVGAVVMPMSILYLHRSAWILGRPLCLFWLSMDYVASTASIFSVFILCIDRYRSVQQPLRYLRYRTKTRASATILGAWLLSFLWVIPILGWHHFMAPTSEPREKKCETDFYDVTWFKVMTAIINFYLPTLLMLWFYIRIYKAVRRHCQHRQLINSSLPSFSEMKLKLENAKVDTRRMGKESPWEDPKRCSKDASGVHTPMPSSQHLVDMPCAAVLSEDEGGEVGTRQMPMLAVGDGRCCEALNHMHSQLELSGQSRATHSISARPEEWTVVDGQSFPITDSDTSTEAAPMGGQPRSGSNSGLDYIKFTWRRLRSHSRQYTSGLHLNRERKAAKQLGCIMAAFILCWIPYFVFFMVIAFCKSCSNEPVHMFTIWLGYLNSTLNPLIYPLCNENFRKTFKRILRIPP

## Clc1ccc2c(c1)CCc1cccnc1C2=C1CCN(C2CC=CCC2)CC1 (stereo not given)
[1]
  Activity: 28.3%
[2]
  Activity: 2.38 g
Cavia porcellus [3]
  Time: 262.7 s

## OC1CCC(N2CCC(=C3c4ccc(Cl)cc4CCc4cccnc43)CC2)CC1 (stereo not given)
[1]
  Activity: 13%
[2]
  Activity: 2.93 g
Cavia porcellus [3]
  Time: 222 s

## FCCCN1CCC(=C2c3ccc(Cl)cc3CCc3cccnc32)CC1
Mus musculus [4]
  Activity: Non-toxic
Mus musculus [5]
  Activity: Non-toxic
Mus musculus [6]
  Activity: Non-toxic
Mus musculus [7]
  Time: 1.45 min
Ileum [8]
  Activity: 62.47%
[1]
  Activity: 48.7%
Ileum [9]
  Activity: 6.58 g
Mus musculus [10]
  Time: 98 min
Mus musculus [11]
  Activity: Non-toxic
Mus musculus [12]
  Activity: Non-toxic
Ileum [13]
  Activity: 9.11 g
[2]
  Activity: 1.74 g
Cavia porcellus [3]
  Time: 269.4 s
Ileum [14]
  Activity: 54.35%
Mus musculus [15]
  Time: 1.47 min
Mus musculus [16]
  Activity: Non-toxic
Mus musculus [17]
  Time: 123 min
Mus musculus [18]
  Activity: Non-toxic
Mus musculus [19]
  Activity: Non-toxic

## CCCN1CCC(=C2c3ccc(Cl)cc3CCc3cccnc32)CC1
Mus musculus [4]
  Activity: Non-toxic
Mus musculus [5]
  Activity: Non-toxic
Mus musculus [6]
  Activity: Non-toxic
Mus musculus [7]
  Time: 1.61 min
Ileum [8]
  Activity: 73.09%
[1]
  Activity: 42.5%
Ileum [9]
  Activity: 4.38 g
Mus musculus [10]
  Time: 76 min
Mus musculus [11]
  Activity: Non-toxic
Mus musculus [12]
  Activity: Non-toxic
Ileum [13]
  Activity: 7.51 g
[2]
  Activity: 1.8 g
Cavia porcellus [3]
  Time: 255.1 s
Ileum [14]
  Activity: 56.14%
Mus musculus [15]
  Time: 1.47 min
Mus musculus [16]
  Activity: Non-toxic
Mus musculus [17]
  Time: 99 min
Mus musculus [18]
  Activity: Non-toxic
Mus musculus [19]
  Activity: Non-toxic

## Clc1ccc2c(c1)CCc1cccnc1C2=C1CCN(C2CCCCC2)CC1
[1]
  Activity: 29.4%
[2]
  Activity: 2.57 g
Cavia porcellus [3]
  Time: 250.3 s

## ClCCCN1CCC(=C2c3ccc(Cl)cc3CCc3cccnc32)CC1
Mus musculus [4]
  Activity: Non-toxic
Mus musculus [5]
  Activity: Non-toxic
Mus musculus [6]
  Activity: Non-toxic
Mus musculus [7]
  Time: 1.58 min
Ileum [8]
  Activity: 47.21%
[1]
  Activity: 43%
Ileum [20]
  Activity: 69.51%
Ileum [9]
  Activity: 8.56 g
Mus musculus [10]
  Time: 97 min
Ileum [21]
  Activity: 5.68 g
Mus musculus [11]
  Activity: Non-toxic
Mus musculus [12]
  Activity: Non-toxic
[2]
  Activity: 1.81 g
Cavia porcellus [3]
  Time: 256.9 s
Mus musculus [15]
  Time: 1.48 min
Mus musculus [16]
  Activity: Non-toxic
Mus musculus [17]
  Time: 120 min
Mus musculus [18]
  Activity: Non-toxic
Mus musculus [19]
  Activity: Non-toxic

## CN1[C@@H]2CC[C@H]1CC(OC(=O)[C@H](CO)c1ccccc1)C2 (stereo partly drawn) [ENDO-ATROPINE]
Ileum [22]
  Activity: 74.9%
Ileum [23]
  Activity: 3.47 g

## CN(C)CCCN1CCC(=C2c3ccc(Cl)cc3CCc3cccnc32)CC1
[1]
  Activity: 30.4%
[2]
  Activity: 2.66 g
Cavia porcellus [3]
  Time: 212.8 s

## Clc1ccc2c(c1)CCc1cccnc1C2=C1CCN(C2CCC(Cl)CC2)CC1 (stereo not given)
Mus musculus [4]
  Activity: Non-toxic
Mus musculus [5]
  Activity: Non-toxic
Mus musculus [6]
  Activity: Non-toxic
Mus musculus [7]
  Time: 1.62 min
[1]
  Activity: 61.1%
Ileum [24]
  Activity: 70.61%
Ileum [20]
  Activity: 61.39%
Ileum [25]
  Activity: 4.4 g
Mus musculus [10]
  Time: 82 min
Ileum [21]
  Activity: 5.59 g
Mus musculus [11]
  Activity: Non-toxic
Mus musculus [12]
  Activity: Non-toxic
[2]
  Activity: 1.29 g
Cavia porcellus [3]
  Time: 325.2 s
Mus musculus [15]
  Time: 1.61 min
Mus musculus [16]
  Activity: Non-toxic
Mus musculus [17]
  Time: 103 min
Mus musculus [18]
  Activity: Non-toxic
Mus musculus [19]
  Activity: Non-toxic

## O=C1c2ccccc2C(=O)N1CCCN1CCC(=C2c3ccc(Cl)cc3CCc3cccnc32)CC1
[1]
  Activity: 26.6%
[2]
  Activity: 2.71 g
Cavia porcellus [3]
  Time: 247.9 s

## NCCCN1CCC(=C2c3ccc(Cl)cc3CCc3cccnc32)CC1
[1]
  Activity: 26%
[2]
  Activity: 2.36 g
Cavia porcellus [3]
  Time: 182.8 s

## OCCCN1CCC(=C2c3ccc(Cl)cc3CCc3cccnc32)CC1
Mus musculus [4]
  Activity: Non-toxic
Mus musculus [5]
  Activity: Non-toxic
Mus musculus [6]
  Activity: Non-toxic
Mus musculus [7]
  Time: 1.46 min
[1]
  Activity: 45.2%
Ileum [24]
  Activity: 67.06%
Ileum [20]
  Activity: 58.27%
Ileum [25]
  Activity: 6.04 g
Mus musculus [10]
  Time: 76 min
Ileum [21]
  Activity: 6.72 g
Mus musculus [11]
  Activity: Non-toxic
Mus musculus [12]
  Activity: Non-toxic
[2]
  Activity: 1.73 g
Cavia porcellus [3]
  Time: 221.9 s
Mus musculus [15]
  Time: 1.54 min
Mus musculus [16]
  Activity: Non-toxic
Mus musculus [17]
  Time: 100 min
Mus musculus [18]
  Activity: Non-toxic
Mus musculus [19]
  Activity: Non-toxic

## Clc1ccc2c(c1)CCc1cccnc1C2=C1CCNCC1 [DESLORATADINE]
Mus musculus [26]
  Time: 93 min
Mus musculus [27]
  Time: 2.23 min
[1]
  Activity: 49.1%
Cavia porcellus [28]
  Time: 278.2 s
[2]
  Activity: 1.67 g
